Test results from PMC6857568 (Molecular Biology of the Cell, 2019).
Each block holds one substance with its values, some of them ahead of it.

Assays:
[1] = tested on: dynamic Alexa 647–labeled microtubules; assay: Microtubule dynamics; format: biochemical, pig; conditions: vs MOCK
[2] = tested on: taxol-stabilized Atto647N-labeled microtubules; assay: Microtubule-binding by TIRF microscopy on taxol-stabilized microtubules; design: species or system pig
[3] = tested on: Alexa 647–labeled tubulin; assay: Spontaneous microtubule nucleation assay; format: biochemical, pig; conditions: 100 nM, 5 min, 35°C; for microtubules nucleated de novo: ± SD, MOCK 0.6 ± 0.4
[4] = tested on: dynamic Alexa 647–labeled microtubules; assay: Bundling of dynamic microtubules; format: biochemical, pig; conditions: 50 or 100 nM starPEG-(KA7)4-TAMRA; 50 nM starPEG-(DA7)4-TAMRA; 35°C
Method in brief: (§1)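 Dynamic assay: biotinylated GMP-CPP pig tubulin seeds were bound to anti-biotin antibody, then given 14 µM Alexa 647 tubulin with 1 mM GTP, methylcellulose, casein and oxygen scavenger in PIPES pH 6.8. Peptide was present at the stated concentrations, at 35°C for up to 30 min. Dual-color time-lapse was one frame per 3 s; kymographs were analyzed manually.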

[5] = tested on: depolymerizing microtubule plus ends / intersecting microtubules; assay: Outcome of depolymerizing plus end crossing an intersecting microtubule; format: biochemical, pig; conditions: for pulling events (in words): 50 or 100 nM (starPEG-(KA7)4-TAMRA); for pick-up of tubulin aggregates tracking depolymerizing plus ends: dynamic microtubule assay
Method in brief: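 Peptide was present in the dynamic-seed assay (14 µM Alexa 647 tubulin, GTP, 35°C). Dual-color time-lapse ran at one frame per 3 s. Peptide intensity at a crossing was the background-corrected integrated intensity of a five-pixel circle, taken in the frame where the depolymerizing plus end crossed the intersecting microtubule. Multiple-peak Gaussian fitting was used.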

[6] = tested on: overlaps of taxol-stabilized microtubules; assay: Accumulation in overlaps of taxol-stabilized microtubules; format: binding, pig
[7] = tested on: taxol-stabilized ATTO 647N-labeled microtubules; assay: Single-molecule diffusion and track-switching on the microtubule lattice; format: binding, pig
Method in brief: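 Peptide at 1 nM was imaged on taxol microtubules at 25°C in BRB80. Recordings were 5-min continuous streams at 100-ms exposure (532 nm). Single molecules were tracked automatically (minimum 5 frames, maximum 3-frame break) and checked against kymographs. D came from MSD linear regression and from a covariance-based estimator weighted by trajectory length.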

[8] = tested on: depolymerizing microtubule plus ends / intersecting microtubules; assay: Bending forces of pulled microtubules during pulling events; format: biochemical, pig; conditions: beam equation, deflection angle ≤30°, corrected force, mean ± SD, N = 11
[9] = tested on: dynamic Alexa 647–labeled microtubules; assay: Tracking of microtubule ends on dynamic microtubules; format: biochemical, pig
Method in brief: as §1

[10] = tested on: subtilisin-treated GMP-CPP/taxol double-stabilized microtubules; assay: Binding to subtilisin-treated; design: species or system pig; conditions: C-termini removed
Method in brief: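 GMP-CPP microtubules were digested with 200 µg/ml subtilisin A in BRB80 plus 10 µM taxol for 1 h at 30°C, then stopped with 10 mM PMSF. Digestion was checked by SDS-PAGE. Brightly labeled (1:4) digested and dimly labeled (1:20) undigested microtubules shared one channel. Peptide binding was imaged by TIRF at 25°C in the stabilized-microtubule buffer.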

[11] = tested on: rat kinesin-1 (rKin430-GFP); assay: Kinesin-1 stepping; format: biochemical; conditions: 5 and 25 nM
Method in brief: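 GFP-tagged truncated rat kinesin-1 (1–430) ran on antibody-bound taxol microtubules with 1 mM ATP and peptide, at 25°C. Movies were 5 min at 100-ms exposure (488 nm), with a peptide snapshot beforehand. Landing rate, velocity, dwell time and run length were scored manually from kymographs. Gaussian and log-normal fits were applied; half-maxima of cumulative plots were reported.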

[12] = target: Atto647N-labeled microtubules of pig brain tubulin (pig) (UniProt Q2XVP4); assay: TIRF microscopy binding assay
[13] = average, n = 19 tracking events, 35°C

microtubule binding ([2]; high nanomolar concentrations (i.e., >250 nM), charge-inverted control): does not show any microtubule binding
Substance: starPEG-(DA7)4-TAMRA
effect on microtubule dynamics (in words) ([1]; 50 nM): do not change microtubule dynamics compared with MOCK control
microtubules nucleated de novo [3]: 0.8 ± 1.0 MT per minute and field of view
microtubule bundling [4]: not in the presence of 50 nM starPEG-(DA7)4-TAMRA
pulling events (in words) [5]: none
pick-up of tubulin aggregates tracking depolymerizing plus ends [5]: not evident

saturation of microtubule binding ([2]; taxol-stabilized microtubules, BRB80, 25°C): ~200 nM
effect of subtilisin protease treatment on microtubule binding [10]: completely abolishes microtubule binding
Substance: starPEG-(KA7)4-TAMRA
accumulation in microtubule overlaps (in words) ([6]; low density (5 nM)): preferentially binds to or accumulates in overlaps of taxol-stabilized microtubules
accumulation in microtubule overlaps (in words) ([6]; near a half-saturating concentration (25 nM)): this effect is lost
effect on rescue frequency (in words) ([1]; 50 and 100 nM): 100 nM but not 50 nM starPEG-(KA7)4-TAMRA significantly reduces the rescue frequency
effect on growth velocity (in words) ([1]; 50 or 100 nM): increases the growth velocity significantly
diffusion coefficient (overall) ([7]; 25°C, BRB80): ~0.3 µm^2s^–1
diffusion coefficient D (MSD) ([7]; mean square displacement, linear regression, mean ± SEM, N = 998, 1 nM, 25°C, BRB80): 0.33 ± 0.04 µm^2s^–1
track-switching at microtubule intersections ([7]; single molecules, taxol-stabilized microtubules): able to switch their microtubule track at microtubule–microtubule intersections
bending force during pulling events (mean) [8]: 4.2 ± 2.7 pN
tracking of growing microtubule plus end ([9]; after rescue event): unable to track the growing microtubule plus end
microtubule shortening during tracked depolymerization events [9, 13]: ~60%
microtubule-bound intensity lost during one depolymerization event [9, 13]: ~30%
minus-end tracking ([9]; dynamic microtubules): could not observe any minus-end-tracking event
concentration on remaining microtubule lattice by end-tracking ([9]; normalized intensity / normalized length): about twofold
microtubule nucleation (in words) [3]: robust nucleation is evident
microtubules nucleated de novo [3]: 9 ± 2.5 MT per minute and field of view
microtubule bundling [4]: pronounced microtubule bundling
pulling events (in words) [5]: frequent pulling events
pick-up of tubulin aggregates tracking depolymerizing plus ends [5]: eventually picked up surface-associated tubulin aggregates that started to diffuse along the microtubule lattice and tracked depolymerizing plus ends
effect on kinesin-1 dwell time (in words) [11]: does not significantly affect the motor’s average dwell time
effect on kinesin-1 landing rate (in words) [11]: significantly decreases the landing rate of kinesin-1 in a concentration-dependent manner
effect on kinesin-1 run length (in words) [11]: nor the average motor run length
effect on kinesin-1 velocity (in words) [11]: slightly increased

Kd [12]: 30 nM
concentration at which saturation is reached [12]: 200 nM
Substance: starPEG-(KA7)4-TAMRA (designed binder)
